Assay results taken from ChEMBL document CHEMBL1641377, “Discovery of novel, potent, selective, and orally active human glucagon receptor antagonists containing a pyrazole core” (Bioorg Med Chem Lett, 2011).
Calls of active or inactive are those of the source. The rule behind the calls is not given here.

Assays:
[1] = biological target: T1, Gastric inhibitory polypeptide receptor (Homo sapiens, UniProt P48546); test: Antagonist activity at human GIPR expressed in CHO cells assessed as inhibition of glucagon-induced cAMP accumulation; assay type: functional, cell-based
T1 sequence (P48546 whole entry): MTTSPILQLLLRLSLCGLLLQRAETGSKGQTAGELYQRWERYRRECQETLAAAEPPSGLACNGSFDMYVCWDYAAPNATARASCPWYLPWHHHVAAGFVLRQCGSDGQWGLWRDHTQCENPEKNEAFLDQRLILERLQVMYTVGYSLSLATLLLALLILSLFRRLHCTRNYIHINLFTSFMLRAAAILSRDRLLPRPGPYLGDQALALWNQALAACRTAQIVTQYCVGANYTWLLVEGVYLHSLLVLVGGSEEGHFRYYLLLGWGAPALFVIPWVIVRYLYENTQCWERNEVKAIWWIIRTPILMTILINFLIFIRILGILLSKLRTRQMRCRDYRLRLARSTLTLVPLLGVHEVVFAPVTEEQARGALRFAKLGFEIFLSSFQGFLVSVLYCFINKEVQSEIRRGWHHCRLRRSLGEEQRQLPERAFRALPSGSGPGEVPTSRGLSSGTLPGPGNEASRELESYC

[2] = biological target: Pituitary adenylate cyclase-activating polypeptide type I receptor (Homo sapiens, UniProt P41586); test: Antagonist activity at human PACAPR1 expressed in CHO cells assessed as inhibition of glucagon-induced cAMP accumulation; assay type: functional, cell-based
Chain of Pituitary adenylate cyclase-activating polypeptide type I receptor (P41586 whole entry): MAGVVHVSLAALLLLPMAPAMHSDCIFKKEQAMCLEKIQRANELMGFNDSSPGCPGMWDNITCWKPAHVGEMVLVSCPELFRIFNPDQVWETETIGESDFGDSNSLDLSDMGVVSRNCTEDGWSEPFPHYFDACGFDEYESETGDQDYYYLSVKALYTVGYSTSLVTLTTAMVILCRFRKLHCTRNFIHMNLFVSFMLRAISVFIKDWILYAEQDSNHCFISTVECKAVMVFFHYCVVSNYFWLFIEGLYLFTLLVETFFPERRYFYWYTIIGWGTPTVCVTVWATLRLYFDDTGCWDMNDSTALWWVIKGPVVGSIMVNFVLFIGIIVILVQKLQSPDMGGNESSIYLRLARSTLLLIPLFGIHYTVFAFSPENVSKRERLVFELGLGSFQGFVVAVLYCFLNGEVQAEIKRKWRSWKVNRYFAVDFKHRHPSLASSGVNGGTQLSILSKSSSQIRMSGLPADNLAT

Oryctolagus cuniculus = species: Oryctolagus cuniculus; test: Binding affinity to DLZ-sensitive rabbit calcium channel up to 10 uM
Cytochrome P450 2C8 = biological target: T2, Cytochrome P450 2C8 (Homo sapiens, UniProt P10632); test: Inhibition of CYP2C8; assay type: ADME
T2 sequence (P10632 whole entry): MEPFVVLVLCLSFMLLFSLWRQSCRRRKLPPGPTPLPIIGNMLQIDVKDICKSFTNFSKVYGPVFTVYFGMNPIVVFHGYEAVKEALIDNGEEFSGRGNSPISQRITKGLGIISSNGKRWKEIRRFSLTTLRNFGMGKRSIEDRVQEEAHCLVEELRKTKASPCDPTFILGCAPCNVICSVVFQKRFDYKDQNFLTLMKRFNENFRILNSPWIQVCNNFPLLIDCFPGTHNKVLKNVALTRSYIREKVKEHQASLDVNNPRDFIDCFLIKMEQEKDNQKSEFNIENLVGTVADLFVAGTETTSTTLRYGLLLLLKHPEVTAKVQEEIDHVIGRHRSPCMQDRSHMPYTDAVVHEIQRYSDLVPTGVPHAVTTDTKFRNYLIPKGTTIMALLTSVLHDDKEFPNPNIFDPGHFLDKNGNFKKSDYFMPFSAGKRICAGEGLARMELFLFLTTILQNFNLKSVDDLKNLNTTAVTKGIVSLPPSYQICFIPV

[3] = biological target: T3, Nuclear receptor subfamily 1 group I member 2 (Homo sapiens, UniProt O75469); test: Activity at human PXR
T3 sequence (O75469 whole entry): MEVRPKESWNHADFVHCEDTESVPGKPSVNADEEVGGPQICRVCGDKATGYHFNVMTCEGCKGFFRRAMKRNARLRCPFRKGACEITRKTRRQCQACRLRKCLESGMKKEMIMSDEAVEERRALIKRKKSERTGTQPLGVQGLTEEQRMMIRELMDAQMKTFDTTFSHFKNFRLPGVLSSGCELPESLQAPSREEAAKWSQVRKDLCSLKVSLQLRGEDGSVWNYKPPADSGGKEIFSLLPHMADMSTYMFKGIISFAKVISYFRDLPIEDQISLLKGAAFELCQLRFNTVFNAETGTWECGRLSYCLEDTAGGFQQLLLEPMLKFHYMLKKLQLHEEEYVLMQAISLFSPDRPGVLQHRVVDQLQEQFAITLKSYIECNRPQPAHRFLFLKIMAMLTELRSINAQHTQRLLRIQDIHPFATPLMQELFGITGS

Mus musculus = test: Antihyperglycemic activity in streptozotocin-induced diabetes mouse model assessed as decrease in blood glucose AUC level at 30 mg/kg, po after 4 weeks; assay type: functional; conditions: 672 h
Method in brief: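 Diabetic model: hGCGR transgenic mice on high-fat diet for eight weeks, streptozotocin-treated during the last four weeks; single oral dose, blood glucose AUC over 2–6 h measured.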

[4] = Blood clearance in mouse at 1 mg/kg, iv and 2 mg/kg, po; assay type: ADME, organism-based
[5] = Plasma clearance in rat at 1 mg/kg, iv and 2 mg/kg, po; assay type: ADME, organism-based
[6] = Volume of distribution at steady state in mouse at 1 mg/kg, iv and 2 mg/kg, po; assay type: ADME, organism-based; conditions: in vivo, read-out: Vdss
[7] = Volume of distribution at steady state in dog at 0.5 mg/kg, iv and 2 mg/kg, po; assay type: ADME, organism-based, Canis lupus familiaris; conditions: in vivo, read-out: Vdss
[8] = Volume of distribution at steady state in rhesus monkey at 0.5 mg/kg, iv and 2 mg/kg, po; assay type: ADME, organism-based, Macaca mulatta; conditions: in vivo, read-out: Vdss
[9] = Half life in rhesus monkey at 0.5 mg/kg, iv and 2 mg/kg, po; assay type: ADME, organism-based, Macaca mulatta; conditions: in vivo
[10] = Cmax in mouse at 2 mg/kg, po; assay type: ADME, organism-based; set-up: dose 2 mg/kg, route oral; conditions: in vivo
[11] = Cmax in rhesus monkey at 2 mg/kg, po; assay type: ADME, organism-based, Macaca mulatta; set-up: dose 2 mg/kg, route oral; conditions: in vivo
[12] = Bioavailability in rhesus monkey at 0.5 mg/kg, iv and 2 mg/kg, po; assay type: ADME, organism-based, Macaca mulatta; conditions: in vivo
Rhesus monkey = test: Antidiabetic activity in rhesus monkey assessed as inhibition of glucagon-induced blood glucose excursion at 1 to 10 mg/kg, po administered 4 hrs before glucagon challenge measured after 4 hrs; assay type: functional, organism-based; conditions: Macaca mulatta
Method in brief: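 Overnight-fasted rhesus monkeys dosed with vehicle or compound 4 h before challenge; glucagon 15 µg/kg im at time zero, plasma glucose monitored every 10 min and expressed as change from time zero per group.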

IC50 [1]: 7.5 µM
IC50 [2]: > 7 µM
Activity (Oryctolagus cuniculus): inactive
IC50 (Cytochrome P450 2C8): 19 µM
EC50 [3]: > 25 µM
clearance [4]: 6.1 mL/min/kg
clearance [5]: 1.6 mL/min/kg
Vd [6]: 1.1 L/kg
Vd [7]: 0.14 L/kg
Vd [8]: 0.55 L/kg
half-life [9]: 10 h
Cmax [10]: 230 nM
Cmax [11]: 4200 nM
bioavailability [12]: 68%
Compound: O=C(O)CCNC(=O)c1ccc(Cn2nc(-c3cc(Cl)cc(Cl)c3)cc2-c2ccc(OC(F)(F)F)cc2)cc1
inhibition in vivo at 30 mg/kg (Mus musculus): 37%
inhibition (Rhesus monkey): Active
